Screening data as filed in PubChem BioAssay.
NF-kB neuron act: activators of NF-kB expression in neurons, primary screen, cell-based, HTS; human neuronal cells, NF-kB reporter expression; hits give high values; fold change at 12.5 µM; 190,000 tested, 1.6% active; in the data active = fold change above about 3.3
FLuc inhib CS: firefly luciferase enzyme inhibitors, primary screen, artefact control for luciferase-based inhibitor screens, biochemical, luminescence, ATPLite. 200,000 tested, 1.5% active. Luciferin 4-monooxygenase (Photinus pyralis), P08659. inhibition, % at 10 µM. 10 min;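 active = inhibition above about 50% when tested at 10 µM, limit read from the data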
Target sequence (P08659 whole entry, looked up): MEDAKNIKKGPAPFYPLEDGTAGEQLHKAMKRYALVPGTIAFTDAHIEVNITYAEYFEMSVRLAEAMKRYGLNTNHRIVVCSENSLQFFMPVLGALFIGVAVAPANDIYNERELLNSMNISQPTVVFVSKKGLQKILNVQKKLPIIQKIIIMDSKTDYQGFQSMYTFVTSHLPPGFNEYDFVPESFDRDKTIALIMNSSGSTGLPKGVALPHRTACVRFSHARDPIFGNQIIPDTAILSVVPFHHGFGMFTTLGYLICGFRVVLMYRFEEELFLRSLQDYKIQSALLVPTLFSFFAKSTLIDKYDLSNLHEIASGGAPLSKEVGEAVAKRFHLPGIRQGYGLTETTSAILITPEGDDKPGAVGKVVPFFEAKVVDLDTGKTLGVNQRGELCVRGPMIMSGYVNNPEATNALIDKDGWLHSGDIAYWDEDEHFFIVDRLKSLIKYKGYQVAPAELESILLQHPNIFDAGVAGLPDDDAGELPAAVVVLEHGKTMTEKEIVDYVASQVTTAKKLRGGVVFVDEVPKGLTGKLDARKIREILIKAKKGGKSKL
FLuc act counter: FLuc activators, initial screening, artefact control for FLuc-dependent activation tests, biochemical, ATPlite luminescence; Luciferin 4-monooxygenase (Photinus pyralis), P08659; ATPlite luciferase biochemical, 10 min; 0 = ATP-free wells, 1 = DMSO control; activation factor at 10 µM; 200,000 tested, under 10 active;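 active = luciferase activation factor, scaled between plate controls, of at least 2 with compound at 10 µM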
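test system = cell-free luciferase reagent | medium = PBS as buffer for the ATP substrate | dosing = test compounds dosed from 2 mM stocks in 100% DMSO | incubation = 10 min at ambient temperature | detection = luminescence measurement of luciferase light output | benchmarks = low control with PBS replacing ATP, high control enzyme plus ATP without compound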
Pf gamet viab: late stage P. falciparum gametocyte viability inhibitors, primary screen, ATP luminescence, HTS | P. falciparum stage V gametocytes, 24 h | inhibition, % at 10.9 µM | 150,000 tested, 0.065% active;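 active = inhibition above the mean plus 3 SD of compounds within the control limits, set per campaign, cut at about 38% in these data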
APP 5'UTR act: activators of APP 5'UTR luciferase reporter, primary screen, SH-SY5Y cells. SH-SY5Y APP 5'UTR luciferase reporter, luminescence; zero percent = DMSO vehicle wells. activation, % at 2 µM. 190,000 tested, 1% active;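 active = activation above a set limit, based on mean plus 3 SD of controls, cut at about 140% in these data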
STAT1 activator: STAT1 signaling activators, primary screen, cell-based, HTS, luciferase reporter | NIH 3T3 STAT1-luciferase reporter, IFN-gamma, luminescence; 100% = IFN-gamma alone, no compound | activation (% of control), % at 5.5 µM | 200,000 tested, 2.6% active | AID 932, 2007;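 active = activation above the screen-wide mean activation plus 3 SD, cut at about 130% in these data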
STAT1 act conf: STAT1 signaling activators, confirmation, cell-based, HTS, luciferase reporter; shares compounds with STAT1 activator; NIH 3T3 STAT1-luciferase reporter, IFN-gamma potentiation, luminescence; 100% = IFN-gamma EC80 alone, no compound; activation (% of control), % at 5.7 µM; 1,200 tested, 97% active;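 active = activation above a set limit carried over from the earlier primary STAT1 screen, cut at about 140% in these data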
NFkB act STAT1ct: NF-kB reporter activators, TNF-alpha stimulated, counter-screen for STAT1 activator project, cell-based, HEK293T, luciferase luminescence; 1,200 tested, 43% active; activation (% of control), % at 5.7 µM; 100% = TNF-alpha with vehicle only; shares compounds with STAT1 activator; AID 1306, 2008;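 active = activation above the mean of solvent-only control wells plus 3 SD, set per campaign, cut at about 130% in these data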;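 note: TNF-alpha given at a submaximal dose yielding about 80% of full reporter signal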
STAT3 act STAT1c: STAT3 reporter activation by STAT1 hits, confirmation, counter-screen for STAT1 activator project, U3A cells, luciferase, luminescence. shares compounds with STAT1 activator. IL-6; cells lack STAT1; 100 = IL-6 alone, no compound effect. activation (% of control), % at 5.7 µM. 1,200 tested, 46% active. AID 1316, 2008;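 active = activation above the solvent-only control well mean plus 3 SD, set per plate batch, cut at about 110% in these data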;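 note: higher means more STAT3 reporter activation so hits are non-selective activators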
Of the large screens only hits and unclear results are named; the others gave an inactive call (follow-up assays come after a bar, where shown). Sampled rows, rich in hits. Any-hit rate of the full collection: about 3.5%.

O=c1oc(-c2cccc([N+](=O)[O-])c2)nc2ccccc12	none (no result: NF-kB neuron act, FLuc inhib CS, FLuc act counter, APP 5'UTR act, STAT1 activator)
Cc1ccc(CN2CCN(Cc3ccc4c(c3)OCCO4)CC2CCO)cc1 (configuration not stated)	none
COc1ccc(NC(=O)c2ccc(OC(F)F)cc2)cc1Cl	NF-kB neuron act 4.4, FLuc inhib CS 52, STAT1 activator 166 | STAT1 act conf 181 | NFkB act STAT1ct inactive | STAT3 act STAT1c inactive
COc1ccccc1N1CCN(C(=O)CN(c2ccccc2OC)S(=O)(=O)c2ccccc2)CC1	none
O=C(NN=C1CCCC1)c1cccs1	STAT1 activator 156 | STAT1 act conf inactive | NFkB act STAT1ct inactive | STAT3 act STAT1c inactive
CCOC(=O)c1sc(NC(=O)Nc2ccccc2)cc1C	NF-kB neuron act 9.5, FLuc inhib CS 84, APP 5'UTR act 173, STAT1 activator 189 | STAT1 act conf 222 | NFkB act STAT1ct inactive | STAT3 act STAT1c inactive
CN(C)/C=C/C(=O)c1cc(F)cc(C(F)(F)F)c1	none (no result: Pf gamet viab)
Nc1ccc2oc(CCc3ccccc3)nc2c1	STAT1 activator 161 (no result: Pf gamet viab) | STAT1 act conf 177 | NFkB act STAT1ct 143 | STAT3 act STAT1c 116
NS(=O)(=O)c1ccc(N/C=C\C(=O)c2ccc(F)cc2)cc1	STAT1 activator 156.5 | STAT1 act conf 188.3 | NFkB act STAT1ct inactive | STAT3 act STAT1c 114.6
O=C(CSc1ccc(-c2nc3ccccc3[nH]2)cn1)Nc1ccc(S(=O)(=O)N2CCCC2)cc1	none
COc1ccccc1NS(=O)(=O)c1cccc(NC(=O)Nc2ccccc2)c1	none
COc1ccc(/C=C2\OC(=O)c3c(OC)cccc32)cc1OC	FLuc inhib CS 50, STAT1 activator 169 (no result: Pf gamet viab) | STAT1 act conf 209 | NFkB act STAT1ct 139 | STAT3 act STAT1c 112
CCOC(=O)c1sc(NC(=O)c2ccc(C)s2)cc1C	FLuc inhib CS 62, APP 5'UTR act 172, STAT1 activator 175 | STAT1 act conf 193 | NFkB act STAT1ct 138 | STAT3 act STAT1c inactive
CC1CCc2nc(NC(=O)CCSc3ccccc3)sc2C1 (configuration not stated)	none (no result: Pf gamet viab)
S=C(c1ccc(-c2ccc(Cl)c(Cl)c2)o1)N1CCOCC1	NF-kB neuron act 5.3, STAT1 activator 157 (no result: Pf gamet viab) | STAT1 act conf 202 | NFkB act STAT1ct 144 | STAT3 act STAT1c 119
CCN(CC)c1ccc(NC(=O)c2ccc3c(c2)OCO3)cc1	none (no result: NF-kB neuron act, FLuc inhib CS, FLuc act counter, APP 5'UTR act, STAT1 activator)
Nc1nc(-c2ccc(Cl)cc2)nnc1-c1ccc(Br)cc1	NF-kB neuron act 3.8, APP 5'UTR act 194, STAT1 activator 165 | STAT1 act conf 191 | NFkB act STAT1ct 143 | STAT3 act STAT1c inactive
Cc1ccc2nc(-c3ccc(NC(=O)CSc4ccccc4)cc3)[nH]c2c1	NF-kB neuron act 3.5, STAT1 activator 163 (no result: Pf gamet viab) | STAT1 act conf 198 | NFkB act STAT1ct inactive | STAT3 act STAT1c inactive
Oc1ccc(N=Nc2n[nH]c(-c3ccccc3)n2)cc1	NF-kB neuron act 6.3, FLuc inhib CS 59, APP 5'UTR act 146, STAT1 activator 172 | STAT1 act conf 185 | NFkB act STAT1ct inactive | STAT3 act STAT1c inactive
Nc1cccc(C(=O)OCC(=O)c2ccccc2)c1	FLuc inhib CS 69, STAT1 activator 181 | STAT1 act conf 181 | NFkB act STAT1ct inactive | STAT3 act STAT1c 117
COc1cccc(C(=O)Nc2cc3c(cc2Cl)OCCCO3)c1	NF-kB neuron act 4.3, FLuc inhib CS 65, APP 5'UTR act 136, STAT1 activator 160 (no result: Pf gamet viab) | STAT1 act conf 175 | NFkB act STAT1ct inactive | STAT3 act STAT1c inactive
O=c1c2ccccc2nc(/C=C/c2ccc([N+](=O)[O-])o2)n1CCCO	STAT1 activator 151 | STAT1 act conf 167 | NFkB act STAT1ct 157 | STAT3 act STAT1c inactive
Cc1cccc(-n2ncc3c(NC4CCCCC4)ncnc32)c1	NF-kB neuron act 7.2, FLuc inhib CS 70, APP 5'UTR act 180, STAT1 activator 168 (no result: Pf gamet viab) | STAT1 act conf 239 | NFkB act STAT1ct 138 | STAT3 act STAT1c inactive
CC(=NC1CC1)c1c(-c2ccccc2)[nH]n(-c2nc3ccccc3s2)c1=O	none
O=C(NCCc1ccccc1)c1ccccc1NC(=O)C1CC=CCC1C(=O)O (configuration not stated)	STAT1 activator 152 | STAT1 act conf 133 | NFkB act STAT1ct inactive | STAT3 act STAT1c inactive
COc1ccccc1CCc1nnc(CCC(=O)N(C)Cc2ccncc2C)o1	none
Cn1c(Oc2ccccc2NCc2cccc(Br)c2)cc(=O)n(C)c1=O	none (no result: Pf gamet viab)
COC(=O)c1ccccc1NC(=O)C1CC=CCC1C(=O)O (configuration not stated)	none (no result: Pf gamet viab)
COc1ccc(C(=O)N/C=C/n2cnc3cc(C(F)(F)F)ccc32)cc1	none (no result: NF-kB neuron act, FLuc inhib CS, FLuc act counter, APP 5'UTR act, STAT1 activator)
Cc1ccc(C(=O)/C=C/Nc2cccc([N+](=O)[O-])c2)o1	NF-kB neuron act 5.45, FLuc inhib CS 62.5, STAT1 activator 153.3 | STAT1 act conf 187.4 | NFkB act STAT1ct inactive | STAT3 act STAT1c inactive
Cc1ccc(NC(=O)c2ccccn2)c(Br)c1	NF-kB neuron act 6.9, APP 5'UTR act 153, STAT1 activator 152 | STAT1 act conf 200 | NFkB act STAT1ct inactive | STAT3 act STAT1c inactive
N/C(=N\OC(=O)C12CC3CC(CC(C3)C1)C2)c1cccnc1	none (no result: Pf gamet viab)
COC(=O)CN1C(=O)[C@H]2[C@@H](/C=C/c3ccccc3)N3C(=O)CN(Cc4ccccc4)C(=O)[C@@]3(C)[C@H]2C1=O	none (no result: NF-kB neuron act, FLuc inhib CS, FLuc act counter, APP 5'UTR act, STAT1 activator)
Cn1ccc(C(=O)Nc2ccc(Br)cc2Br)n1	NF-kB neuron act 7.6, APP 5'UTR act 143, STAT1 activator 168 | STAT1 act conf 200 | NFkB act STAT1ct inactive | STAT3 act STAT1c inactive
COC(=O)c1cc(NS(=O)(=O)c2ccc3c(c2)CCC(=O)N3)cc(C(=O)OC)c1	none (no result: Pf gamet viab)
COc1cc(S(=O)(=O)Nc2ccccn2)ccc1F	none (no result: Pf gamet viab)
C=CCSc1nccc(-c2cc(Cl)sc2Cl)n1	none
O=C(c1ccccc1)c1ccc(N2CCCC2)cc1	STAT1 activator 151 (no result: Pf gamet viab) | STAT1 act conf 143 | NFkB act STAT1ct inactive | STAT3 act STAT1c inactive
CN1C(C(=O)NCCc2cccs2)CC2Cn3c(nc4ccccc43)C21 (configuration not stated)	none (no result: NF-kB neuron act, FLuc inhib CS, FLuc act counter, APP 5'UTR act, STAT1 activator)
O=C(NCCC1=CCCCC1)c1ccc(F)cc1	APP 5'UTR act 210, STAT1 activator 166 | STAT1 act conf 200 | NFkB act STAT1ct inactive | STAT3 act STAT1c inactive
Cc1cc2nc3ccc(N(C)C)cc3nc2cc1N	none (no result: NF-kB neuron act, FLuc inhib CS, FLuc act counter, APP 5'UTR act, STAT1 activator)
